Experimental data as given in ChEMBL document CHEMBL4513216, “Probing the Open Global Health Chemical Diversity Library for Multistage-Active Starting Points for Next-Generation Antimalarials” (ACS Infect Dis, 2020).

Test: Toxicity liver stage against HepG2, at 10uM
Type: cell-based
Set-up: test concentration 10 uM, cell line HepG2-A16-CD81EGFP
Settings: human, HepG2-A16-CD81EGFP cells; read-out: INHIBITION
Procedure, shortened: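 Uninfected HepG2-A16-CD81EGFP cells, 3 × 10^3 per well, 1536-well, plated on prespotted compound at 10 μM final, parasite-free screening media added to match infected plates; puromycin 10 μM positive, DMSO 0.5% negative; run in parallel with 48 h PbLuc assay at 37 °C, 5% CO2; viability by CellTiter-Glo luminescence, normalized to controls.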

SMILES	cytotoxicity at 10 µM
c1cncc(-c2nnc([C@H]3CCN(CC4CC4)C3)o2)c1	9.06%
COc1ccc(-c2cn3c(n2)CO[C@@H](CNCc2ccccn2)C3)cc1	-11.8%
Cc1cc(=O)n2nc(-c3cccs3)nc2n1CC(=O)NC(C)C	12.7%
CN(C)c1ccc(C(CNS(=O)(=O)c2cccs2)N2CCCC2)cc1 (stereo not drawn)	2.31%
CCc1cnc2c(c1NCc1ccc(OC)cc1)c(=O)n(C)c(=O)n2C	5.79%
Cc1cc(=O)[nH]c(-n2nc(C)c(CCC(=O)Nc3nc(C)cs3)c2C)n1	5.61%
O=C1CSC(c2ccsc2)c2c(n(C3CCOCC3)[nH]c2=O)N1 (stereo not drawn)	9.53%
CCn1nc(C)c2nc(C(C)C)nc(NCCc3ccc(O)cc3)c21	18.1%
CCN1CCN(c2ncc3c(=O)n(Cc4ccco4)ccc3n2)CC1	-15.9%
CCn1cc(C(=O)NCc2csc(C3CC3)n2)c(C)n1	27.4%
COCC(=O)NC[C@]1(O)CN(Cc2ccc3c(c2)OCCO3)C[C@H]1O	1.88%
CN1CCC(CCc2ccnc(NC(=O)c3ccccn3)c2)CC1	-2.12%
Cc1cc(N2CCOCC(Cc3ccc4[nH]ccc4c3)C2)ncn1 (stereo not drawn)	-3.77%
CC(C)Oc1cccc(CN2CCC(c3n[nH]c4ncccc34)CC2)c1	-6.15%
O=C(c1ccccn1)N1CCC2(COc3ncccc3S(=O)(=O)N2)C1 (stereo not drawn)	8.96%
CC(C)CCN1CCC2(CNS(=O)(=O)c3cccnc3O2)C1 (stereo not drawn)	4.1%
Cc1noc(C)c1CNC1CCN(c2ccccc2OC(F)F)C1 (stereo not drawn)	9.5%
CC(C)(C)c1nccc(N2CCC(OCCN3CCCCC3)C2)n1 (stereo not drawn)	-53.7%
CCN(CC)S(=O)(=O)CC(=O)N1CCc2ccc(F)cc21	-4.73%
O=C(c1ccc(F)cc1)N(CCCO)S(=O)(=O)c1cccs1	-6.24%
Cc1nc(CN2CCCC(C)(CO)C2)no1 (stereo not drawn)	5.89%
CCc1ccc(C(=O)N2CCCC(c3nn[nH]n3)C2)cc1 (stereo not drawn)	4.6%

SMILES	cytotoxicity at 10 µM
Cc1cc(CN(C)C(=O)Nc2ccccc2C)no1	-8.75%
N#Cc1cccc(CNCCC(=O)N2CCc3sccc3C2)c1	1.04%
c1csc(N2CCCN(c3ncnc4sccc34)CC2)n1	45.3%
CCc1cccc(OCCn2cccc(C#N)c2=O)c1	9.04%
COc1cccc2c1N(CC(=O)Nc1ccc(Br)cn1)CCC2	36.5%
CC(C)S(=O)(=O)CCN1CCc2c(ncn2C2CC2)C1	-13.9%
CSc1cc2c(cc1NC(=O)NCC1CCOC1)OCCO2 (stereo not drawn)	-4.54%
CC(C)Sc1nnnn1C1CCCC1	-8.61%
CCCS(=O)(=O)N1CCC(NC(=O)c2cc3ccccc3s2)CC1	4.69%
COc1ccc(C(=O)N2CCOCC2c2ccc(C)o2)cc1 (stereo not drawn)	-2.24%
CC(=O)NCCc1ccc(S(=O)(=O)N(C)C(C)CC(C)C)s1 (stereo not drawn)	-1.88%
CN(C)CCN(Cc1ccc(Cl)cc1)C(=O)c1cnccn1	-1.85%
CCNS(=O)(=O)c1ccc(C)c(C(=O)N(C)Cc2ccccc2C)c1	0.997%
O=C(NC1CC1)c1cc(NC(=O)N2CCOCC2)ccc1Cl	-4.15%
CC(NC(=O)c1ccnn1C)c1ccc(OCC2CC2)c(F)c1 (stereo not drawn)	48.8%
Cc1cnn(CC2CN(CC(=O)Nc3cccnc3)CCO2)c1 (stereo not drawn)	8.1%
Cc1ccc(-n2cc(S(=O)(=O)Nc3cccc(C(=O)O)c3C)cn2)cc1	-1.74%
CNC(=O)c1cccc(CNC(C)c2ccc(F)cc2N(C)C)c1 (stereo not drawn)	0.508%
COc1ccc(NC(C)=O)cc1OCc1cccnc1	-23.5%
NC(=O)NC(=O)CCSCc1coc(-c2ccc(F)cc2)n1	-7.45%
COc1ccc(C(N)=O)cc1NCc1nc(-c2cccs2)oc1C	1.83%
COCCC(=O)Nc1ccnn1-c1ccccc1	-2.55%

SMILES	cytotoxicity at 10 µM
CCC(=O)Nc1cc(Br)cnc1OCC(F)(F)F	-1.24%
CCCN(C)CC1CCN(c2ncc(Br)cn2)C1 (stereo not drawn)	-6.68%
CC(C)(C)n1cc(C(=O)O)c(-c2ccc(F)cc2F)n1	6.92%
CN(C(=O)C(c1c(F)cccc1Cl)N(C)C)c1nccs1 (stereo not drawn)	-58%
NS(=O)(=O)c1ccc(NC(=O)CSc2ccc3c(c2)CCC3)cc1	-9.06%
O=S(=O)(C1CC1)N1Cc2nccn2CC(Cn2cncn2)C1 (stereo not drawn)	1.02%
CCS(=O)(=O)N1CCc2c(COCc3ccncc3)cncc2C1	-84.1%
CC(C)NC(=O)N1CCC2(CC1)CC[C@@]1(C(=O)N(C)C)CN(C)C[C@@H]21	-108%
COCC1CN(C(=O)c2cccs2)Cc2nccn2C1 (stereo not drawn)	-104%
Cc1nccc([C@@H]2C[C@@H]3CCN(Cc4c(C)noc4C)C[C@H]3O2)n1	-76.9%
O=C(N1CCOCC1)N1CCC2(CC1)CN(c1ccccn1)CCO2	-78.2%
COc1ccc(CN2CCC3(CC2)CCN(c2ncccn2)CC3)cc1	-1.08%
CC(C)NC(=O)N1CCC2(CC(=O)N(c3cccc(C#N)c3)C2)C1 (stereo not drawn)	5.66%
CC(C)c1cc(NCC2(CO)CCC2)ncn1	4.66%
CC(C)[C@H]1CN(Cc2ccccn2)C[C@@H]1NS(=O)(=O)C1CC1	-0.578%
Fc1ccc(CC2CCN(Cc3cscn3)CC2)cc1	-7.27%
CC(C)=CCN1CCN(Cc2cccc(C)n2)CC1CCO (stereo not drawn)	1.99%
COCCN1CCC(CNC(=O)Nc2ccc(SC(F)(F)F)cc2)C1 (stereo not drawn)	-11.6%
O=C(NC1CC1)c1ccnc(N2CCOC(c3ccc(Cl)cc3)C2)c1 (stereo not drawn)	4.44%
Cc1cnc(N2CCC(c3ccccc3)CC2)nc1-c1ccnn1C	4.68%
C=C(C)COc1cccc(CNC(CC)c2ccnn2C)c1 (stereo not drawn)	-4.21%
CC(C)=CCC/C(C)=C/CN1CCN(C)C2(CCNC(=O)CC2)C1 (stereo not drawn)	-54.1%

SMILES	cytotoxicity at 10 µM
CCc1nccn1CCC(=O)N1CCN(c2ccccc2C)CC1C (stereo not drawn)	11%
Cc1c(CN2CC[C@@H](N3CCC(O)CC3)[C@H](O)C2)[nH]c2ccc(F)cc12	4.07%
CCc1cc(CN(C)C(=O)C2CC(=O)N(c3cccc(O)c3)C2)on1 (stereo not drawn)	-1.72%
O=C(O)c1ccc(CC2CCN(Cc3ccc(-c4cc[nH]n4)o3)C2)cc1 (stereo not drawn)	6.37%
CSCc1ccc(N2CCC(C(O)CC(C)C)CC2)nc1 (stereo not drawn)	11.4%
COc1ccccc1[C@@H]1CN(Cc2ccc3nsnc3c2)C[C@H]1C(=O)O	-4.18%
Cc1cc(CNc2nccc(N)n2)c2[nH]c(C)c(C)c2c1	-1.86%
CC(C)(C)CN1CCCC2(CCN(C(=O)c3cn[nH]c3)C2)C1 (stereo not drawn)	2.87%
COc1ccc(Oc2ncccc2C(F)(F)F)cc1CN1CCCC1	4.22%
Cc1nccn1CCC1CCCCN1C(=O)c1ccc(N(C)C)cc1 (stereo not drawn)	0.811%
OC1(CNCCSc2ccccn2)CNCCOC1 (stereo not drawn)	-9.41%
Cc1ccccc1-n1cc(-c2ccnc(N[C@H](CO)C(C)C)n2)cn1	4.43%
Cc1nc(N2CCCCC2)ncc1-c1cc(=O)[nH]c(N2CCCC2)n1	1%
Cc1c[nH]c(CN2CCCn3nc(CNS(C)(=O)=O)cc3C2)n1	1.79%
O=C(C1CCCC1)N1CCC(C2CCN(Cc3ccc(Cl)cc3)C2)CC1 (stereo not drawn)	-2.45%
O[C@@H]1CN(c2nc3ccccc3s2)CC[C@H]1c1ccc2c(c1)OCO2	52.7%
COc1cc(NC(=O)c2ccc(CN3CC[C@H](O)C3)cc2)cc(OC)c1	10.5%
CN1CCCC1c1ccc(C(=O)N2CCc3ccccc3C2)s1 (stereo not drawn)	1.66%
CSc1ccc(-c2nc(CN3CCC(NC(C)=O)C3)c(C)o2)cc1 (stereo not drawn)	1.24%
Cc1ccsc1[C@@H]1CCN(C(=O)c2cc3ccccc3[nH]2)C[C@H]1O	29%
CS(=O)(=O)c1snnc1C1CCN(Cc2ccncc2)CC1	2.31%
O=C(NCCCNc1ccc(C(F)(F)F)cn1)c1ccc(F)cc1	-8.72%

SMILES	cytotoxicity at 10 µM
Cc1ccccc1-c1cc(C(=O)N2CCCC(n3ccnc3C)C2)[nH]n1 (stereo not drawn)	14.3%
Cc1csc(NC(=O)CN2CCc3c(nc(C4CC4)n3C)C2)n1	-6.6%
O=C(Cc1ccc(F)c(Br)c1)N1CCN(CCO)CC1	-11.5%
CC(c1ccco1)N(C)Cc1nc2c(cnn2C)c(=O)[nH]1 (stereo not drawn)	-3.29%
CCc1ncc2c(n1)CN(CC(=O)Nc1ccc(Cl)cn1)CC2	1.47%
CC(=O)Nc1nc(C(=O)NCc2ccc(N3CCCCCC3)nc2)cs1	4.74%
Cn1cc(CN2CC[C@H]3O[C@H](C(=O)NC4CC4)CC[C@H]32)c2ccccc21	8.82%
COc1ccc(C(C)NCc2ccc(OC)c(OC)c2OC)cc1F (stereo not drawn)	55.9%
Cn1cnc(S(=O)(=O)N2CC3(CCN(CC4CC4)C3)C2)c1	-99.2%
C1CC(N2Cc3nnn(CC4CC4)c3C(COCC3CC3)C2)C1 (stereo not drawn)	5.57%
CCN(CC)C(=O)c1nc2c(s1)CCN(Cc1cccc(OC)c1)CC2	2.77%
Cc1cc(C)cc(CN2C[C@@H]3OCCN(CC(=O)N(C)C)[C@@H]3C2)c1	-92.9%
O=C(c1cccs1)N1CCCC2(COCCN(c3cccnc3)C2)C1 (stereo not drawn)	-70.3%
Cc1ccc2c(n1)N(CC(C)C)CCN(S(C)(=O)=O)C2	-65.7%
Cc1ccc(C(=O)N2CC[C@H]3[C@H]2CCN3CC2CCOCC2)cc1F	-83.3%
Cc1nnc(N2C[C@H]3OCC[C@H]3[C@H](C(=O)NCC3CC3)C2)s1	2.03%
COc1cccc(CN2C[C@@H]3COC[C@]3(COc3cccnc3)C2)c1	-64.7%
COc1ccc(C(=O)N2Cc3cc(C)ccc3OCC2CN(C)C)cc1 (stereo not drawn)	-14.5%
Cc1ccc(CN2CC[C@H]3O[C@@H](C(=O)N4CCCO4)CC[C@H]32)s1	-3.29%
CN(C)S(=O)(=O)N1C[C@H]2CC[C@@H](C1)N(CCC(=O)NCc1ccco1)C2	-6.74%
